In ChEMBL document CHEMBL1914320, “C4-alkylthiols with activity against Moraxella catarrhalis and Mycobacterium tuberculosis” (Bioorg Med Chem, 2011):
Activity calls are given as the source filed them. The rule behind the calls is not given here.

Experiments:
Escherichia coli [1] = assay: Antibacterial activity against non-beta-lactamase producing Escherichia coli ATCC 25922 at 10 ug/disc after overnight incubation by disc diffusion assay; assay type: functional, organism-based
Procedure, shortened: (§1)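 Isolates were held at −80 °C. Five colonies were suspended in Mueller-Hinton broth to a 0.5 McFarland density and swabbed onto MH agar. Discs carried 10 μg compound, applied in methanol and dried at room temperature. Plates were incubated overnight at 37 °C, and the zone of inhibition was measured in mm from the disc edge. Controls were methanol-only and penicillin discs. Run blinded, in triplicate.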

Staphylococcus aureus [2] = assay: Antibacterial activity against non-beta-lactamase producing Staphylococcus aureus ATCC 25923 at 10 ug/disc after overnight incubation by disc diffusion assay; assay type: functional, organism-based; procedure, shortened: as §1
[3] = system: Mycobacterium tuberculosis; assay: Antimycobacterial activity against wild type Mycobacterium tuberculosis H37Rv at 200 ug/ml by Alamar blue assay; assay type: functional, organism-based
Moraxella catarrhalis [4] = assay: Antibacterial activity against beta-lactamase producing Moraxella catarrhalis isolate 4 at 10 ug/disc after overnight incubation by disc diffusion assay; assay type: functional; conditions: for zone of inhibition at 10 µg/disc: read-out: IZ; procedure, shortened: as §1
Moraxella catarrhalis [5] = assay: Antibacterial activity against beta-lactamase producing Moraxella catarrhalis isolate 4 at 500 ug/ml after overnight incubation by disc diffusion assay; assay type: functional, organism-based
Pseudomonas aeruginosa [6] = assay: Antibacterial activity against non-beta-lactamase producing Pseudomonas aeruginosa ATCC 27853 at 10 ug/disc after overnight incubation by disc diffusion assay; assay type: functional, organism-based; procedure, shortened: as §1
Enterococcus faecalis [7] = assay: Antibacterial activity against non-beta-lactamase producing Enterococcus faecalis ATCC 29212 after 48 hrs by microdilution broth method; assay type: functional, organism-based
Procedure, shortened: (§2)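 Broth microdilution followed CLSI guidelines. Compound was dissolved in 95% ethanol, diluted at least 10-fold into Mueller-Hinton broth, then serially two-fold diluted from 500 to 15.6 μg/mL. Actively growing culture was added at 5 × 10^5 cells/mL. Plates ran 48 h at 37 °C, scored for visible growth at 24 and 48 h. MIC was the lowest concentration without growth. For MBC, 10 μL from each clear well was plated on MH agar. Controls were ethanol and penicillin. Triplicate.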

Enterococcus faecalis [8] = assay: Antibacterial activity against non-beta-lactamase producing Enterococcus faecalis ATCC 29212 at 10 ug/disc after overnight incubation by disc diffusion assay; assay type: functional, organism-based; procedure, shortened: as §1
Moraxella catarrhalis [9] = assay: Antibacterial activity against beta-lactamase producing Moraxella catarrhalis isolate 5 at 500 ug/ml after overnight incubation by disc diffusion assay; assay type: functional, organism-based
Moraxella catarrhalis [10] = assay: Antibacterial activity against beta-lactamase producing Moraxella catarrhalis isolate 5 at 10 ug/disc after overnight incubation by disc diffusion assay; assay type: functional; conditions: for zone of inhibition at 10 µg/disc: read-out: IZ; procedure, shortened: as §1
Moraxella catarrhalis [11] = assay: Antibacterial activity against beta-lactamase producing Moraxella catarrhalis isolate 3 at 500 ug/ml after overnight incubation by disc diffusion assay; assay type: functional, organism-based
Moraxella catarrhalis [12] = assay: Antibacterial activity against beta-lactamase producing Moraxella catarrhalis isolate 3 at 10 ug/disc after overnight incubation by disc diffusion assay; assay type: functional; procedure, shortened: as §1
Moraxella catarrhalis [13] = assay: Antibacterial activity against beta-lactamase producing Moraxella catarrhalis isolate 2 at 500 ug/ml after overnight incubation by disc diffusion assay; assay type: functional, organism-based
Staphylococcus aureus [14] = assay: Antibacterial activity against non-beta-lactamase producing Staphylococcus aureus ATCC 25923 after 48 hrs by microdilution broth method; assay type: functional, organism-based; procedure, shortened: as §2
Moraxella catarrhalis [15] = assay: Antibacterial activity against beta-lactamase producing Moraxella catarrhalis isolate 6 at 500 ug/ml after overnight incubation by disc diffusion assay; assay type: functional, organism-based
Escherichia coli [16] = assay: Antibacterial activity against non-beta-lactamase producing Escherichia coli ATCC 25922 after 48 hrs by microdilution broth method; assay type: functional, organism-based; procedure, shortened: as §2
Moraxella catarrhalis [17] = assay: Antibacterial activity against beta-lactamase producing Moraxella catarrhalis isolate 2 at 10 ug/disc after overnight incubation by disc diffusion assay; assay type: functional; conditions: for zone of inhibition at 10 µg/disc: read-out: IZ; procedure, shortened: as §1
Moraxella catarrhalis [18] = assay: Antibacterial activity against beta-lactamase producing Moraxella catarrhalis isolate 1 at 10 ug/disc after overnight incubation by disc diffusion assay; assay type: functional; conditions: for zone of inhibition at 10 µg/disc: read-out: IZ; procedure, shortened: as §1
Pseudomonas aeruginosa [19] = assay: Antibacterial activity against non-beta-lactamase producing Pseudomonas aeruginosa ATCC 27853 after 48 hrs by microdilution broth method; assay type: functional, organism-based; procedure, shortened: as §2

SMILES | Activity (Escherichia coli [1]) | Activity (Staphylococcus aureus [2]) | antimycobacterial activity (active/not active) [3] | inhibition zone (IZ) (Moraxella catarrhalis [4]) | antibacterial activity (active/not active) (Moraxella catarrhalis [5]) | Activity (Pseudomonas aeruginosa [6]) | Activity (Enterococcus faecalis [7]) | Activity (Enterococcus faecalis [8]) | antibacterial activity (active/not active) (Moraxella catarrhalis [9]) | inhibition zone (IZ) (Moraxella catarrhalis [10]) | antibacterial activity (active/not active) (Moraxella catarrhalis [11]) | inhibition zone (IZ) (Moraxella catarrhalis [12]) | antibacterial activity (active/not active) (Moraxella catarrhalis [13]) | Activity (Staphylococcus aureus [14]) | antibacterial activity (active/not active) (Moraxella catarrhalis [15]) | Activity (Escherichia coli [16]) | inhibition zone (IZ) (Moraxella catarrhalis [17]) | inhibition zone (IZ) (Moraxella catarrhalis [18]) | Activity (Pseudomonas aeruginosa [19]) | other results
CCOC(=O)CN1C(=O)C(OC)C1C(C)(C)SSC (racemic) | inactive | inactive | Active | inactive | Active | inactive | inactive | inactive | Active | inactive | Active | inactive | Active | inactive | Active | inactive | inactive | inactive | inactive | –
O=C1CC(Sc2ccccc2)N1 (racemic) | inactive | inactive | inactive | inactive | inactive | inactive | inactive | inactive | inactive | inactive | inactive | inactive | inactive | inactive | inactive | inactive | inactive | inactive | inactive | –
O=C1CC(Sc2ccccc2)N1S(=O)(=O)O (racemic) | inactive | inactive | – | inactive | – | inactive | inactive | inactive | – | inactive | – | inactive | – | inactive | – | inactive | inactive | inactive | inactive | –
O=C1CC(Sc2cccs2)N1S(=O)(=O)O (racemic) | inactive | inactive | Active | inactive | Active | inactive | inactive | inactive | Active | inactive | Active | inactive | Active | inactive | Active | inactive | inactive | inactive | inactive | –
CCOC(=O)CN1C(=O)C(OC)C1C(CC)(CC)SSC(C=O)(CC)CC (racemic) | inactive | inactive | Active | inactive | Active | inactive | inactive | inactive | Active | – | Active | inactive | Active | inactive | Active | inactive | inactive | – | inactive | zone of inhibition at 10 µg/disc (Moraxella catarrhalis [10]): 3 mm; zone of inhibition at 10 µg/disc (Moraxella catarrhalis [18]): 20 mm
CCC(S)(CC)CO | inactive | inactive | – | – | – | inactive | inactive | inactive | – | – | – | inactive | – | inactive | – | inactive | – | – | inactive | zone of inhibition at 10 µg/disc (Moraxella catarrhalis [4]): 3 mm; zone of inhibition at 10 µg/disc (Moraxella catarrhalis [10]): 12 mm; zone of inhibition at 10 µg/disc (Moraxella catarrhalis [17]): 3 mm; zone of inhibition at 10 µg/disc (Moraxella catarrhalis [18]): 5 mm
O=C1CC(SCCO)N1 (racemic) | inactive | inactive | inactive | – | inactive | inactive | inactive | inactive | inactive | – | inactive | – | inactive | inactive | inactive | inactive | – | – | inactive | –
CCC(C=O)(CC)SSC(C=O)(CC)CC | inactive | inactive | – | – | – | inactive | inactive | inactive | – | – | – | inactive | – | inactive | – | inactive | – | – | inactive | zone of inhibition at 10 µg/disc (Moraxella catarrhalis [4]): 5 mm; zone of inhibition at 10 µg/disc (Moraxella catarrhalis [10]): 10 mm; zone of inhibition at 10 µg/disc (Moraxella catarrhalis [17]): 10 mm; zone of inhibition at 10 µg/disc (Moraxella catarrhalis [18]): 10 mm
O=C1CC(SCCCO)N1 (racemic) | inactive | inactive | inactive | – | inactive | inactive | inactive | inactive | inactive | – | inactive | – | inactive | inactive | inactive | inactive | – | – | inactive | –
Nc1ccc(SC2CC(=O)N2)cc1 (racemic) | inactive | inactive | Active | – | Active | inactive | inactive | inactive | Active | – | Active | – | Active | inactive | Active | inactive | – | – | inactive | –
O=C1CC(Sc2ccc(S)cc2)N1S(=O)(=O)O (racemic) | inactive | inactive | Active | – | Active | inactive | inactive | inactive | Active | – | Active | – | Active | inactive | Active | inactive | – | – | inactive | –
CCOC(=O)CN1C(=O)C(OC)C1C(S)(CC)CC (racemic) | inactive | inactive | inactive | – | inactive | inactive | inactive | inactive | inactive | – | inactive | – | inactive | inactive | inactive | inactive | – | – | inactive | –
